PG9 binder: binds the HIV-1 gp120 antibody PG9; TR-FRET gp120-PG9 antibody binding; inhibition, % at 6.7 µM; 0.43% of 360,000 active; AID 624416; in the data active = inhibition above about 8.5%
NR2E3 ag-1: agonists of human nuclear receptor NR2E3; Q9Y5X4; GST-NR2E3/biotin-RetCOR TR-FRET, 1536-well; inhibition of corepressor binding, % at 4.78 µM; 0.12% of 320,000 active;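 active = percent inhibition above the cutoff of mean plus 3 SD of all tested compounds, set per screening campaign, cut at about 20% in these data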;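 note: 0% = DMSO wells and 100% = biotin wells as full block of FRET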
Target sequence (Q9Y5X4 whole entry, looked up): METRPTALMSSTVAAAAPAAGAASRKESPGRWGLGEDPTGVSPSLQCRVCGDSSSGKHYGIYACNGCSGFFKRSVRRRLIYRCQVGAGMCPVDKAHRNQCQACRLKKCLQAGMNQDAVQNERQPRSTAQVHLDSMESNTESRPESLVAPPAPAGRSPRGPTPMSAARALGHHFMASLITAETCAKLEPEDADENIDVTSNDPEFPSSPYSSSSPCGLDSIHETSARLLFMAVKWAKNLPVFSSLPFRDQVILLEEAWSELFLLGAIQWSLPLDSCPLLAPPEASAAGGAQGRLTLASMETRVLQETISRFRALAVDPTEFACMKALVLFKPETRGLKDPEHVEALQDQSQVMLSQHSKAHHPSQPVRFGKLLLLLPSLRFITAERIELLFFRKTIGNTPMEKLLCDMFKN
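Material: NR2E3–RetCOR corepressor complex / Amount: 1.35 nM GST-NR2E3 / Medium: Tris pH 7.5 / Compound: single nominal compound dose of 4.8 µM / Incubation: 5 h at 4 °C / Technique: TR-FRET, Eu(K)-anti-GST donor, streptavidin-D2 acceptor, ex 340, em 617/671 nm / Read-out basis: percent loss of FRET ratio relative to control wells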
NR2E3 ag-2: human photoreceptor-specific nuclear receptor agonism | AID 602229 | inhibition of corepressor binding, % at 3.98 µM | 0.35% of 360,000 active | Q9Y5X4 | CHO-S Gal4-NCOR/VP16-NR2E3 two-hybrid, luciferase;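 active = inhibition above the mean of all tested compounds plus 3 SD, cut at about 70% in these data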;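 note: 0% = DMSO with NR2E3 transfected cells and 100% = cells lacking NR2E3 construct; higher means lower luciferase signal from less NR2E3 corepressor binding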
Rev-erbA mod: modulators of human Rev-erb alpha DNA binding; Rev-erbα–FITC-DNA binding, fluorescence polarization, 90 min; 0.79% of 370,000 active; activity, % at 10 µM; P20393; AID 1259318;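 active = activity above about 14%, limit read from the data; passing the limit was not always enough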;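 note: 0% = DMSO wells with 35 nM protein and 100% = DMSO wells with 750 nM protein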
Rev-erbA confirm: confirmation of modulators of human Rev-erb alpha DNA binding. shares compounds with Rev-erbA mod. activation, % at 25 µM. 61% of 3,000 active. Rev-erb alpha FITC-DNA binding, fluorescence polarization, 90 min. AID 1259319;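 active = activation at or above a set limit, or at least 3 SD above the negative control mean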;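 note: 0% = 35 nM protein with DMSO and 100% = 750 nM protein high control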
RORg counter: RORgamma DNA-binding activity, dose-response counter-screen | purified RORgamma protein-FITC-DNA binding, fluorescence polarization | IC50, µM | shares compounds with Rev-erbA mod | 8% of 910 active;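 active = Compounds whose fitted half-maximal concentration for disrupting protein-DNA binding is below 10 micromolar; the record names Rev-erb in its text, so the target is in doubt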
* hit, by the source's call; i = inactive; · = no result given. Only some compounds are listed: those with a hit (about 1.4% of all), similar ones and a draw of the others.

SMILES | PG9 binder | NR2E3 ag-1 | NR2E3 ag-2 | Rev-erbA mod | Rev-erbA confirm | others
COc1cc(C(=O)Nc2nc3ccc4nc(C)sc4c3s2)cc(OC)c1OC | -3 | 1 | -4 | 115* | 8
CC(=O)NC(=S)Nc1ccc2oc(-c3cc(F)c(F)cc3Cl)nc2c1 | 0 | 3 | -10 | 50* | 32* | RORg counter=i
Cn1c(CNc2ccccc2F)nc2ccccc21 | · | · | · | -2 | ·
O=C(CSc1nc(C2CC2)nc2ccccc12)Nc1ccccc1 | 2 | 0 | 6 | 6 | ·
N#Cc1c(-c2cccc(F)c2)cc(-c2ccccc2)nc1Br | 9.1* | -1 | -23 | 58* | 25*
CCCCCC1NC(=O)NC1CCCCCC(=O)O (stereo unspecified) | 1 | 2 | -13 | 2 | ·
Cn1c2ccccc2c(=O)c2cc(C#Cc3ccsc3)ccc21 | 0 | 2 | -25 | 22* | 16
CCCCCCCCCCCCCCCC[n+]1cccc2ccccc21 | 1 | 0 | 24 | 7 | ·
O=C(COc1ccc(Cl)cc1Cl)Nc1cccc(-c2ccc(N3CCOCC3)nn2)c1 | 2 | · | -36 | 22* | 14*
CC1CCN(C2=NC(=O)N(c3ccc(Br)cc3)C(=O)C2)CC1 | · | · | · | 3 | ·
COc1ccc(C(=O)Nc2ccc(C(=O)Nc3cccnc3)cc2)cc1 | 1 | 2 | -19 | 26* | 24*
CCOc1cccc(-c2nnc3sc(-c4cccs4)nn23)c1 | 1 | -3 | -7 | 29* | 20*
N#Cc1ccc(Oc2ccc(-c3cnc4ccccc4n3)cc2)cc1C#N | 0 | -3 | -29 | 51* | 30*
CC(C)CCN1C(=O)c2cccc3c(N)ccc(c23)C1=O | 1 | 1 | -94 | 139* | 132* | RORg counter=i
Cc1ccc(C(=O)CSc2cnc3ccccc3n2)cc1C | 2 | 6 | 6 | 30* | 14
O=C(Cc1ccccc1)NC(=S)Nc1ccc2oc(-c3ccccc3F)nc2c1 | -1 | 4 | -38 | 10 | ·
O=C(Nc1cccc(C(F)(F)F)c1)c1cc2c(=O)c3ccccc3oc2nc1C(F)(F)F | 0 | 3 | -31 | 25* | 19*
CCOc1cccc(C2C(C(=O)c3ccc(C)o3)=C(O)C(=O)N2Cc2ccccc2)c1 (stereo unspecified) | 5 | · | -34 | -4 | ·
Cc1cc2nc(SCC(=O)Nc3nonc3C)c3c(c2cc1C)CCCC3 | 1 | 2 | -13 | 103* | 81*
N#Cc1cccc(NC(=O)COC(=O)c2ccccc2Sc2ccccc2C#N)c1 | -2 | -1 | -107 | 37* | 21*
O=S(=O)(NCCc1csc(-c2cccnc2)n1)c1cccs1 | 0 | -3 | -38 | 24* | -5
CC(C)C(=O)N[C@H]1[C@H](O)CCC[C@]12C(=O)N(Cc1ccccc1)c1ccccc12 | · | · | · | 6 | ·
CCN(CC)c1ccc(/C=C2\C(=N)N3N=C(CC(=O)N4CCOCC4)SC3=NC2=O)cc1 | -3 | 1 | -26 | 37* | 22*
CC(O)CNc1ncnc2nc[nH]c12 (stereo unspecified) | 2 | 1 | -18 | -3 | ·
O=C(Nc1cccc(F)c1)OCCCN1CCC2(CCC(c3ccccc3)CC2)C1 (stereo unspecified) | · | · | · | 6 | ·
SMILES | PG9 binder | NR2E3 ag-1 | NR2E3 ag-2 | Rev-erbA mod | Rev-erbA confirm | others
COc1cc(-c2noc(-c3cccc(Cl)c3)n2)cc(OC)c1OC | 4 | 4 | -42 | 74* | 123*
Cc1n[nH]c(C)c1CCNC(=O)C1CCC(=O)N(Cc2ccccc2F)C1 (stereo unspecified) | 0 | -1 | 3 | 17* | 0
O=C(NC1CCCCN(Cc2ccc(Cl)cc2)C1=O)c1c(F)cccc1F (stereo unspecified) | · | · | · | 0 | ·
O=C(C1=C(O)C(=O)N(CCN2CCOCC2)C1c1cccc([N+](=O)[O-])c1)c1cc2ccccc2o1 (stereo unspecified) | -1 | · | 1 | -7 | ·
N#Cc1ccc(Cn2ccc3ccc(-c4ccc5ccn(Cc6ccc(C#N)cc6)c5c4)cc32)cc1 | · | · | · | 1 | ·
N#Cc1ccc(-c2cccnc2)nc1SCc1ccc(Cl)cc1Cl | -2 | -3 | 3 | 20* | 6
CC1CCN(C(=O)C2CCCN(C(=O)c3ccc4c(c3)NC(=O)CS4)C2)CC1 (stereo unspecified) | · | · | · | -1 | ·
COc1ccc(-n2nnnc2SCC(=O)c2ccc3c(c2)OCCO3)cc1 | 8 | -3 | 0 | 63* | 64*
COc1cccc(C(=O)n2ccc3ccc(-c4ccc5ccn(C(=O)c6cccc(OC)c6)c5c4)cc32)c1 | · | · | · | 44* | 85* | RORg counter=i
COc1ccc(OC)c(N(CC(=O)N2CCC(C)CC2)S(=O)(=O)c2ccc(OC)c(OC)c2)c1 | 0 | 1 | -16 | 2 | ·
CCOC(=O)Cc1csc(NC(=O)c2ccc(S(=O)(=O)N(CCOC)CCOC)cc2)n1 | -1 | -1 | -2 | -2 | ·
N#Cc1c(-c2ccccc2)oc(=O)c2ccccc12 | 0 | 4 | -17 | 20* | -2
NC1=[N+](Cc2ccccc2)C(Cc2ccccc2)C2C(=C3CCCCC3n3c(=O)n(-c4ccccc4)c(=O)n32)N1 (stereo unspecified) | · | · | · | 4 | ·
COc1ccc(C2=NN(C(=O)CSc3nc(=O)n4cccc(C)c4n3)C(c3ccc(C)cc3)C2)cc1 (stereo unspecified) | 0 | -7 | 3 | 39* | 9
CC(=O)c1cc(NC(=O)c2ccc(C)cc2)c(=O)oc1/C=C/N(C)C | -18 | -7 | -51 | 31* | 4
COc1ccc(S[C@]2(C(=O)N(C)C)CC(=O)N(C(=O)C3CC3)[C@@H]2c2ccc(OC)cc2)cc1 | · | · | · | 2 | ·
COc1ccc(-n2nc(C(=O)NCC(=O)Nc3ccccn3)c3ccccc3c2=O)cc1Cl | 1 | · | -3 | 66* | 45* | RORg counter=i
N#Cc1cccc(CNCC(=O)N2CCC3(CC2)OCCO3)c1 | · | · | · | 2 | ·
Cc1ccc(C2CC(c3cccs3)=NN2C(=O)CSc2nc(=O)n3cc(C)ccc3n2)cc1 (stereo unspecified) | 0 | -2 | -39 | 27* | 18*
CCCCn1c(N)c(N(CC(C)C)C(=O)C2CC(=O)N(CCc3ccccc3)C2)c(=O)[nH]c1=O (stereo unspecified) | -3 | 2 | -2 | 12* | 1
COc1ccc(/C=C(\C#N)c2nc3ccccc3[nH]2)cc1O | -6 | · | -79 | -1 | ·
COc1ccc(-c2cc(C(=O)OCC(=O)NC3CC3)c3ccccc3n2)cc1OC | 0 | · | -15 | 1 | ·
COc1ccc(CNC(=O)COC(=O)c2cc(-c3ccc(Cl)s3)nc3ccccc23)cc1 | 6 | 4 | -19 | 121* | 61*
O=C(CSc1nc(C2CC2)nc2ccccc12)Nc1ccccc1Cl | 0 | -2 | -17 | 21* | 12
C=C1CCC2C(C)(C)CCC[C@]2(C)[C@H]1CC1=C(O)C(=O)C(CO)=CC1=O (stereo partly specified) | · | · | · | -9 | ·
COC(=O)c1ccc2c(C3(c4c[nH]c5ccccc45)CCN(C(=O)OC(C)(C)C)CC3)c[nH]c2c1 | · | · | · | 2 | ·
Cc1ccccc1C(=O)NC1CCCCN(Cc2cccc(C(F)(F)F)c2)C1=O (stereo unspecified) | · | · | · | 1 | ·
COc1ccc(-c2cc3ccc(OCC(C)=O)cc3oc2=O)cc1OC | -1 | 1 | -56 | 19* | 15

Compound activity as filed in PubChem BioAssay.
